From publication PMC4462192 (Bioorganic & medicinal chemistry letters, 2015)
pIC50: −log10 of the molar value.

Key:
GGTase II = molecular target: T1, GGTase II (Homo sapiens, UniProt P53611+Q92696); details: cited from earlier work
T1 sequence (Q92696 1-567): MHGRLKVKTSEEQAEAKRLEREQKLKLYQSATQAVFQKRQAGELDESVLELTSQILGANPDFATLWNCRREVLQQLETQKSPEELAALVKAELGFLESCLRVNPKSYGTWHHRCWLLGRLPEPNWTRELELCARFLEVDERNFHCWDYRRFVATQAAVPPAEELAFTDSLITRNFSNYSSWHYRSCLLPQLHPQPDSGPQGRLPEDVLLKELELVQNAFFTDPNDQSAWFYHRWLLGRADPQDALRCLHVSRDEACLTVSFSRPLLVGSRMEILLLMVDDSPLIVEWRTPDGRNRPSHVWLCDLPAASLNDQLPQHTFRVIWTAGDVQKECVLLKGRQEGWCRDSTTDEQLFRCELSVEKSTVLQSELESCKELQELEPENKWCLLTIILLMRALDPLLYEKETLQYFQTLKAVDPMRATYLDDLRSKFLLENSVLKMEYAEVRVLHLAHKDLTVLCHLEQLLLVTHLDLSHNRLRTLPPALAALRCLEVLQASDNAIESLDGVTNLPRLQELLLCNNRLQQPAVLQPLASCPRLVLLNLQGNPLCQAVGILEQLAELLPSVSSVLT
T1 sequence (P53611 1-331): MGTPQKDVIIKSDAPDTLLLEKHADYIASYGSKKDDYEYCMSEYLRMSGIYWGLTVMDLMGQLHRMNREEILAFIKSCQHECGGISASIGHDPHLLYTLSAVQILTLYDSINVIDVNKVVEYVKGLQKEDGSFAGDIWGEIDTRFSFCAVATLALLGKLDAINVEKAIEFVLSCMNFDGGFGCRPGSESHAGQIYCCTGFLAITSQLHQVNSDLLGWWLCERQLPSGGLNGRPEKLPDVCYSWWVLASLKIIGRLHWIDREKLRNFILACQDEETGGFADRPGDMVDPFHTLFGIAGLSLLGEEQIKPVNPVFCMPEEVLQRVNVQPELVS

[1] = system: geranylgeranyl diphosphate synthase (GGDPS); details: cited from earlier work
[2] = system: farnesyl diphosphate synthase (FDPS); details: cited from earlier work
[3] = system: Rab6 geranylgeranylation in RPMI-8226 cells; test: immunoblot for membrane-bound Rab6; assay type: cell-based, human; details: 48 hours, 5 mM, detergent (membrane) fraction
Outline: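 RPMI-8226 human myeloma cells were exposed to test compound at 5 mM or left untreated for 48 hours, with lovastatin at 20 μM as a global prenylation-disruption control. Cells were lysed by Triton X-114 partitioning to give the detergent (membrane) fraction, which was immunoblotted for Rab6 with calnexin as the loading control. Blots are representative of two independent studies.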

RPMI-8226 cells = test: intracellular lambda light chain ELISA; assay type: cell-based, human; details: 48 hours, 5 mM, vs untreated control
Outline: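 RPMI-8226 cells were incubated for 48 hours with test compound at 5 mM, alongside untreated and lovastatin (20 μM) controls. Intracellular lambda light chain was quantified by ELISA and expressed as percent of untreated control, mean + SD, n=3. Significance versus untreated cells was assessed by unpaired two-tailed t-test at p<0.05.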

| SMILES | activity against FDPS [2] | membrane-bound Rab6 level [3] | intracellular lambda light chain accumulation (RPMI-8226 cells) | other results |
| --- | --- | --- | --- | --- |
| O=C(O)C(O)(Cc1cnc2ccccn12)P(=O)(O)O (single isomer, unassigned; enantiomer 4) [(+)-enantiomer 4] |  |  |  | activity of (+)-enantiomer relative to (−)-enantiomer (GGTase II): ~ 60 fold; inhibition of other enzyme involved in isoprenoid biosynthesis, probably GGDPS [1]: weak inhibition |
| O=C(O)C(O)(Cc1cccnc1)P(=O)(O)O (stereo not drawn) [compound 1, 2-(3-pyridinyl)-1-hydroxyethylidene-1,1-phosphonocarboxylic acid] | show little activity against FDPS | induces a decrease in the amount of membrane-bound Rab6 | induce an accumulation of intracellular light chain | difference in activity between the enantiomers (GGTase II): ~ 4 fold |
| O=C(O)C(Cc1cccnc1)P(=O)(O)O (stereo not drawn) [compound 2, 2-(3-pyridinyl)-1-ethylidene-1,1-phosphonocarboxylic acid] | show little activity against FDPS | diminished the level of membrane-bound Rab6 to a lesser extent | do not significantly alter light chain trafficking | GGTase II potency relative to PEHPC (GGTase II): potency similar to PEHPC |
| O=C(O)C(O)(Cc1ccc[n+]([O-])c1)P(=O)(O)O (stereo not drawn) [compound 6] |  | diminished the level of membrane-bound Rab6 to a lesser extent | induce an accumulation of intracellular light chain |  |
| O=C(O)C(Cc1ccc[n+]([O-])c1)P(=O)(O)O (stereo not drawn) [compound 7] |  | did not decrease membrane-bound Rab6 levels | do not significantly alter light chain trafficking |  |
